SUMO Mot1 rescue: yeast Mot1-301 growth rescue at high temperature, primary screen, SUMOylation pathway inhibitor project, S. cerevisiae, ATP luminescence, 38.5C | S. cerevisiae Mot1-301 growth rescue; percent above DMSO median, 100 means doubled | growth rescue, % at 18.8 µM | actives 1% (n = 320,000);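 active = every valid replicate shows activation above 250% relative to neutral control wells; inactive = the rest, any valid replicate at or below 250%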
ASAP1 GAP inh: inhibitors of human ASAP1 ArfGAP activity, primary screen, biochemical, fluorescence polarization; Arf-GAP with SH3 domain, ANK repeat and PH domain-containing protein 1 (Homo sapiens), …; AID 624377, 2012; actives 0.19% (n = 360,000); inhibition, % at 16.5 µM; ASAP1-stimulated ARF1 GTP hydrolysis, GDP FP detection; in the data active = inhibition above about 25%
Statin myotox sup: suppressors of statin myotoxicity in C2C12 myotubes, primary screen, cell-based, single point, plate reader. C2C12 myotubes + simvastatin, ATP luminescence, 48 h; scaled: DMSO 0, geranylgeraniol control 100. rescue of ATP level, % at 7.49 µM. actives 0.78% (n = 330,000). AID 602340, 2012;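 active = mean ATP rescue above about 67%, or every replicate alone reaching that limit, limit read from the data, passing the limit was not always enough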;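 note: myotubes were challenged with 10 µM simvastatin during compound exposure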
ARFGAP1 inh: inhibitors of rat ARFGAP1 GAP activity, primary screen, biochemical, fluorescence polarization, GDP tracer. AID 651572, 2012. actives 0.26% (n = 360,000). Arfgap1-stimulated ARF1 GTP hydrolysis, GDP FP detection. inhibition, % at 16.5 µM. ADP-ribosylation factor GTPase-activating protein 1 (Rattus norvegicus), Q62848;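 active = inhibition above a per-plate limit, mean inhibition of low control wells plus 3 SD, cut at about 25% in these data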
Target sequence (Q62848 1-136 limits assumed): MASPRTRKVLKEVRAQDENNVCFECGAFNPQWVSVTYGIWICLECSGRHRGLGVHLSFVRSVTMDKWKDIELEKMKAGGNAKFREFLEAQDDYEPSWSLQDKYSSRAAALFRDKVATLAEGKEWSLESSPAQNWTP
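Material – truncated rat Arfgap1 GAP domain · Buffer or medium – HEPES-based buffer, pH 7.5 · Reagent – human ARF1(Δ1-17)-GTP substrate · Dosing – 16.5 µM single point, 1.26% DMSO · Schedule – GTP hydrolysis reaction 2 h at 25 °C · Technique – GDP detection by fluorescence polarization · Benchmarks – No-Arfgap1 wells (100%) versus DMSO full-reaction wells (0%) · Repeats – single replicate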
A3A deaminase: APOBEC3A ssDNA deaminase inhibitors, primary screen, selectivity assay for APOBEC3G inhibitor project, biochemical, FAM/TAMRA oligo cleavage fluorescence. actives 0.41% (n = 330,000). recombinant A3A, FAM/TAMRA ssDNA deamination fluorescence. inhibition, % at 20 µM. AID 493011, 2011. DNA dC->dU-editing enzyme APOBEC-3A (Homo sapiens), P31941;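 active = at least 40% inhibition at 20 µM here, with at most 30% in a related deaminase screen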
Target sequence (P31941 whole entry, looked up): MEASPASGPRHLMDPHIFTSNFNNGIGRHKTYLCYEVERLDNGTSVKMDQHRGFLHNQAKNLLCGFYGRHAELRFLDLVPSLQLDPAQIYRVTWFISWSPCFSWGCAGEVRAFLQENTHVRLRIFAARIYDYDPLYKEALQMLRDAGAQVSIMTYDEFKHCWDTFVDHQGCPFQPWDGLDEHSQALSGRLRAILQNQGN
A3G deaminase: APOBEC3G DNA deaminase inhibitors, primary screen, biochemical, fluorescence, single-stranded DNA substrate, uHTS. AID 493012, 2011. actives 0.28% (n = 330,000). inhibition, % at 20 µM. recombinant A3G, ssDNA deamination FAM/TAMRA fluorescence. DNA dC->dU-editing enzyme APOBEC-3G (Homo sapiens), Q9HC16;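 active = inhibition of at least 40% at 20 µM, with no more than 30% in the related APOBEC3A deaminase screen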
Target sequence (Q9HC16 whole entry, looked up): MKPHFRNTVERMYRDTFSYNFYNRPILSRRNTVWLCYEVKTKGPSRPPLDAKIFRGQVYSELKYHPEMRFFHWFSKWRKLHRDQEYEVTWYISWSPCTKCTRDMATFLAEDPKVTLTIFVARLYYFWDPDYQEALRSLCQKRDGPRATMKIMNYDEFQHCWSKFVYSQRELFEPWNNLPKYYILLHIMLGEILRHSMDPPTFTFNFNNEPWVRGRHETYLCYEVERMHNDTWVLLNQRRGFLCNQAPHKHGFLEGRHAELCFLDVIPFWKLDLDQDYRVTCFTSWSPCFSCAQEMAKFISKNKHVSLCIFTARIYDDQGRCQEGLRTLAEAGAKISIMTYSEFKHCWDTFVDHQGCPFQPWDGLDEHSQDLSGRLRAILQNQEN
A3A conf: APOBEC3A deaminase inhibitors, retest, confirmation, selectivity assay for APOBEC3G inhibitor project, biochemical, single concentration, fluorescence readout | shares compounds with A3A deaminase | recombinant A3A, ssDNA deaminase UDG fluorescence assay | inhibition, % at 20 µM | actives 63% (n = 1,400) | AID 493151, 2011;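 active = inhibition reaching a set limit, 80% of the first screen's cutoff, at 20 µM in any replicate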
UDG ctr A3A: E. coli UDG inhibitors, confirmation, counter-screen for APOBEC3A inhibitor project, biochemical, single concentration, fluorescence, FAM/TAMRA oligo | inhibition, % at 20 µM | shares compounds with A3A deaminase | 1,000 tested, under 10 active | AID 504714, 2011 | UDG counterscreen, FAM/TAMRA uracil oligo fluorescence; call rule not given here
Numbers stand for hits. Most compounds without a hit are left out; they make up all but 2.1% or so of the library.

What do the screens show for `O=C(CSc1nnc(-c2ccncc2)o1)N1CCCCCC1`?
ASAP1 GAP inh: inactive; ARFGAP1 inh: inactive

What do the screens show for `c1ccc(Nc2nc(-c3ccncc3)nc3ccccc23)cc1`?
ASAP1 GAP inh: inactive; ARFGAP1 inh: inactive; A3A deaminase: inactive; A3G deaminase: inactive

How did CC(C)(C)C1CCC(OC(=O)CN2CCOCC2)CC1 (centres undefined) do in these assays?
SUMO Mot1 rescue: inactive; ASAP1 GAP inh: inactive; Statin myotox sup: inactive; ARFGAP1 inh: inactive; A3A deaminase: inactive; A3G deaminase: inactive

What do the screens show for `CCc1cccc(NC(=O)Cn2c3[n+](c4ccc(C(F)(F)F)cc42)CCCCC3)c1`?
SUMO Mot1 rescue: inactive; ASAP1 GAP inh: inactive; ARFGAP1 inh: inactive; A3A deaminase: 62; A3G deaminase: inactive; A3A conf: 78; UDG ctr A3A: inactive

What do the screens show for `Cc1cc(C)cc(N2CC(c3nc4ccccc4n3C)CC2=O)c1` (centres undefined)?
SUMO Mot1 rescue: inactive; ASAP1 GAP inh: inactive; Statin myotox sup: inactive; ARFGAP1 inh: inactive; A3A deaminase: 58; A3G deaminase: inactive; A3A conf: 46; UDG ctr A3A: inactive

How did COc1ccc(C(=O)NCC(=O)OCC(=O)N2CCC(C)CC2)cc1OC do in these assays?
ASAP1 GAP inh: inactive; ARFGAP1 inh: inactive; A3A deaminase: inactive; A3G deaminase: inactive

How did C[C@H](CO)N1C[C@H](C)[C@@H](CN(C)S(=O)(=O)c2cn(C)cn2)Oc2ccc(NS(=O)(=O)c3ccc(Cl)cc3)cc2CC1=O do in these assays?
Statin myotox sup: inactive

What do the screens show for `CCOC(=O)CN1C(=O)S/C(=C\c2ccc(-c3cccc(C(=O)O)c3C)o2)C1=O`?
SUMO Mot1 rescue: inactive; ASAP1 GAP inh: inactive; ARFGAP1 inh: inactive; A3A deaminase: inactive; A3G deaminase: inactive

Results for CCN1C(=NCCN2CCOCC2)N[C@@H](c2ccccc2)C(C(=O)OC)=C1C ?
SUMO Mot1 rescue: inactive; ASAP1 GAP inh: inactive; Statin myotox sup: inactive; ARFGAP1 inh: inactive; A3A deaminase: 49; A3G deaminase: inactive; A3A conf: 52; UDG ctr A3A: inactive

Results for C[C@H](CO)N1C[C@H](C)[C@H](CN(C)C(=O)Nc2ccc(F)cc2)Oc2ccc(NC(=O)Cn3cnnn3)cc2CC1=O ?
Statin myotox sup: inactive

How did CNC(=O)C[C@H]1CC[C@H]2[C@@H](COc3ccc(NS(=O)(=O)c4cccc(F)c4)cc3C(=O)N2C)O1 do in these assays?
Statin myotox sup: inactive

How did CCN1CCN(c2ccc(S(=O)(=O)N3CCCCC3)cc2NC(=O)c2ccc(C)o2)CC1 do in these assays?
SUMO Mot1 rescue: inactive; Statin myotox sup: inactive; A3A deaminase: 63; A3G deaminase: inactive; A3A conf: 71; UDG ctr A3A: inactive

What do the screens show for `CCn1nc(NC(C)=O)c2cc3cccc(C)c3nc21`?
SUMO Mot1 rescue: inactive; ASAP1 GAP inh: inactive; Statin myotox sup: inactive; ARFGAP1 inh: inactive; A3A deaminase: 76.5; A3G deaminase: inactive; A3A conf: 64.5; UDG ctr A3A: inactive

Results for CCn1c(/C=C/N(C(C)=O)c2ccccc2)[n+](CC)c2ccc(Cl)cc21 ?
SUMO Mot1 rescue: inactive; ASAP1 GAP inh: inactive; ARFGAP1 inh: inactive; A3A deaminase: 63; A3G deaminase: inactive; A3A conf: 64; UDG ctr A3A: inactive

What do the screens show for `CN1[C@@H]2c3ccc(-c4cccc(F)c4)c(=O)n3C[C@H]1[C@H](CO)[C@H]2C(=O)N1CCCCC1`?
Statin myotox sup: inactive

What do the screens show for `CN1CCN(c2nnc(-c3ccccc3)c(-c3ccccc3)n2)CC1`?
SUMO Mot1 rescue: inactive; ASAP1 GAP inh: inactive; Statin myotox sup: inactive; ARFGAP1 inh: inactive; A3A deaminase: 66; A3G deaminase: inactive; A3A conf: 27; UDG ctr A3A: inactive

How did CCn1c(SCC(=O)O)nc2sc3c(c2c1=O)CCC3 do in these assays?
SUMO Mot1 rescue: inactive; ASAP1 GAP inh: inactive; ARFGAP1 inh: inactive; A3A deaminase: 53.8; A3G deaminase: inactive; A3A conf: 47.5; UDG ctr A3A: inactive

How did CCN(CC(=O)Nc1ccc(NC(C)=O)cc1)C(=O)c1ccc(NC2CC2)c([N+](=O)[O-])c1 do in these assays?
SUMO Mot1 rescue: inactive; ASAP1 GAP inh: inactive; Statin myotox sup: inactive; ARFGAP1 inh: inactive; A3A deaminase: 52; A3G deaminase: inactive; A3A conf: inactive

What do the screens show for `COCc1cn(CC[C@H]2CC[C@@H](NC(=O)Nc3ccc4c(c3)OCO4)[C@H](CO)O2)nn1`?
Statin myotox sup: inactive

Results for CC(C)(C)c1cc(C(=O)NNC(=O)Nc2ccccc2)n(Cc2ccccc2)n1 ?
SUMO Mot1 rescue: inactive; ASAP1 GAP inh: inactive; Statin myotox sup: inactive; ARFGAP1 inh: inactive; A3A deaminase: 61; A3G deaminase: inactive; A3A conf: inactive; UDG ctr A3A: inactive

How did CCn1c(SCC(=O)NC2CCCCC2)nnc1-c1cccs1 do in these assays?
SUMO Mot1 rescue: inactive; ASAP1 GAP inh: inactive; Statin myotox sup: inactive; ARFGAP1 inh: inactive; A3A deaminase: inactive; A3G deaminase: inactive

What do the screens show for `COCCNC(=O)CN(c1ccc(F)cc1)S(=O)(=O)c1ccc2c(c1)OCCO2`?
SUMO Mot1 rescue: inactive; ASAP1 GAP inh: inactive; Statin myotox sup: inactive; ARFGAP1 inh: inactive; A3A deaminase: inactive; A3G deaminase: inactive

How did Cc1cc(C)cc(N=C2NC(=O)/C(=C/c3cccs3)S2)c1 do in these assays?
SUMO Mot1 rescue: inactive; ASAP1 GAP inh: inactive; ARFGAP1 inh: inactive; A3A deaminase: 42; A3G deaminase: inactive; A3A conf: inactive

Results for CCOc1ccccc1Nc1ncnc2ccc(Br)cc12 ?
SUMO Mot1 rescue: inactive; ASAP1 GAP inh: inactive; ARFGAP1 inh: inactive; A3A deaminase: inactive; A3G deaminase: inactive

How did CCOC(=O)C1CCN(C(=O)Cc2cccc3ccccc23)CC1 do in these assays?
SUMO Mot1 rescue: inactive; ASAP1 GAP inh: inactive; Statin myotox sup: inactive; ARFGAP1 inh: inactive; A3A deaminase: 40; A3G deaminase: inactive; A3A conf: 58; UDG ctr A3A: inactive
